# Bioassay records (PubChem BioAssay)
# Hits are enriched below; roughly 2.9% of the tested compounds scored in any of these assays.
# CHO parental Ca: counter-screen: ATP calcium response change in parental CHO cells | parental CHO-K1, ATP-induced calcium, Fluo-8 fluorescence | hit rate 0.63% among 330,000 | AID 463079 | inhibition, % at 5.6 µM;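 active means inhibition above that plate's mean sample inhibition plus 3 SD, cut at about 26% in these data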;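 further: 0% = ATP-challenged DMSO wells and 100% = DMSO wells without ATP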
#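 Material – parental CHO cells · Reagent – ATP stimulus · Compound – single nominal dose of 5.6 µM per compound · Detection – Fluo-8 fluorescence · Read-out basis – percent inhibition of calcium signal · Controls – ATP-challenged DMSO wells low, unchallenged DMSO wells high · Repeats – no replicates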
# M1 ag parental: M1 agonist counterscreen hit in parental CHO-K1 cells; Fluo-8 calcium fluorescence; scaled to maximal ATP response, vehicle zero; hit rate 0.48% among 360,000; activation, % at 3 µM; in the data active means activation above about 15%;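 further: untransfected CHO-K1 host cells lacking M1 receptor as counterscreen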
# M1 PAM parental: nonselective activator or artifact in parental CHO-K1 calcium assay. ATP EC20, Fluo-8 calcium fluorescence; 0% at ATP EC20, 100% at ATP max. activation, % at 3 µM. hit rate 0.02% among 360,000. AID 602247;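 active means activation above the run cutoff, the mean activation of all test compounds plus 3 SD, cut at about 40% in these data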;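 further: peak over basal fluorescence ratio in a 140 s read after ATP addition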
# OX1R antag-1: blocks the human orexin 1 receptor | inhibition, % at 5 µM | O43613 | hit rate 0.43% among 330,000 | CHO/OX1R cells, Fluo-8 calcium fluorescence, orexin A;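 active means inhibition above its plate's threshold, mean inhibition of all tested compounds on the plate plus 3 SD, cut at about 37% in these data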;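 further: 0% = orexin A challenge wells and 100% = SB-334867-A antagonist wells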
# Target sequence (O43613 whole entry, looked up): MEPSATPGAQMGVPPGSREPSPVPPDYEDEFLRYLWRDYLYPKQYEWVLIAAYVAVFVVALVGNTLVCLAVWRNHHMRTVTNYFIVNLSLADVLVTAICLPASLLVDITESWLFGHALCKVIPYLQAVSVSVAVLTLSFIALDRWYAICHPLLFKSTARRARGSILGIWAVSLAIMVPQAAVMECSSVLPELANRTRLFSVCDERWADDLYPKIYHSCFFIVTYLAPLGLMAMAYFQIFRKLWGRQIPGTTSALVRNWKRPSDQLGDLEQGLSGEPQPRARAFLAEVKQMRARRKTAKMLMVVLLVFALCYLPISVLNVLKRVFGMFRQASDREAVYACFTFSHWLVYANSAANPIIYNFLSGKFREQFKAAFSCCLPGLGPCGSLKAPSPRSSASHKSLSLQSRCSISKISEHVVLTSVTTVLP
# OX1R antag-2: OX1R (human) antagonism | O43613 | OX1R-expressing cells, FRET antagonist read-out | inhibition, % at 6.6 µM | hit rate 1.8% among 330,000 | AID 485270; in the data active means inhibition mostly above about 38%, no sharp cut-off; inactive means mostly below about 40%;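 further: 0% = agonist challenge alone and 100% = reference antagonist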
# CHO-K1 Ca antag: M1 antagonist counterscreen hit in parental CHO-K1 cells; ATP-induced calcium, Fluo-8 fluorescence; inhibition, % at 3 µM; hit rate 0.6% among 360,000;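 active means inhibition above a per-plate cutoff, the plate's mean sample inhibition plus 3 SD, cut at about 24% in these data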;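 further: 0% = DMSO plus EC80 ATP and 100% = DMSO alone without ATP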
# * = called active by the depositor; x = no result given.
SMILES,CHO parental Ca,M1 ag parental,M1 PAM parental,OX1R antag-1,OX1R antag-2,CHO-K1 Ca antag
Cc1ccc(CN2CCC(c3cc(-c4ccc(Cl)cc4)n[nH]3)CC2)cc1,6,16*,-6,-25,-2,4
COC(=O)c1ccc2nc(NC(=O)COC(=O)CSc3nc(C)cc(C)n3)sc2c1,-11,15*,8,-15,-2,14
FC(F)(F)c1cnc(N2CCN(C(=S)NCc3ccccc3)CC2)c(Cl)c1,-15,3,8,8,14,-10
CNC(=O)OCN1C(=O)C2CC=CCC2C1=O (stereo not drawn),x,0,15,x,x,-11
N#CC1=C(N)OC2=C(C(=O)CCC2)C1c1cc2c(cc1Br)OCO2 (stereo not drawn),-4,0,-10,-19,6,29*
Cc1c(Cl)cccc1NC(=O)CSC(N)=O,-1,1,-4,-6,20,-11
CC(C)N1C(=O)c2ccccc2N(Cc2ccccc2)S1(=O)=O,-22,0,-23,-41,12,0
COc1ccc(C(CNC(=O)c2ccc(S(=O)(=O)Nc3cccc(C)c3C)cc2)N2CCOCC2)cc1 (stereo not drawn),x,5,5,x,x,-14
CCOc1ccccc1N(CC(=O)Nc1ccccc1C(=O)N1CCOCC1)S(C)(=O)=O,-20,1,-3,2,21,-1
CC(C)(C)NC(=O)NC(=O)COC(=O)c1cccc(OC(F)F)c1,-11,2,8,-20,18,-9
Cn1c(=O)c2[nH]c(CCCCCc3nc4ccccc4[nH]3)nc2n(C)c1=O,x,1,-6,x,x,18
COC(=O)c1c(-c2ccc(OC)cc2)sc2cc3c(cc12)OCO3,-20,1,6,-27,-4,-2
Cc1ccc(CS(=O)(=O)c2cn(CC(=O)Nc3ccon3)c3ccccc23)cc1,-14,19*,-1,-9,8,7
Fc1ccccc1/C=C/c1ccc2ccccc2n1,-26,0,10,-21,72*,-6
Cc1c(C(=O)Nc2cc(S(=O)(=O)N3CCOCC3)ccc2N2CCOCC2)oc2ccccc12,-12,0,2,-39,46,-3
CN(C)c1ccc2nc3c(=O)[nH]c(=O)nc-3n(CC(O)C(O)C(O)CO)c2c1 (stereo not drawn),12,10,-9,16,74*,-2
CCOC(=O)CSc1nc(=O)n2ccc(C)cc2n1,-5,0,-9,-1,-1,15
O=C(Nc1ccc(SC(F)F)cc1)c1ccc2nccnc2c1,52*,17*,-11,86*,52*,-1
Cc1sc2ncnc(NCc3cccs3)c2c1C,36*,6,-6,3,28,10
Cc1ccc(S(=O)(=O)NN2C(=O)/C(=C/c3cccs3)SC2=S)cc1,-2,-1,-23,4,56,26*
CCCCc1[nH]c(=O)c(C#N)c2c1CSC(C)(C)C2,56*,0,-13,-3,18,11
O=C1C(O)=C(O)C(=O)c2ccccc21,7,0,4,0,13,-12
CCCCN(C(=O)c1cc(S(=O)(=O)N2CCCCCC2)ccc1OC)c1c(N)n(CCC)c(=O)[nH]c1=O,-14,0,-37,-6,22,25*
O=[N+]([O-])c1cc(Cl)cc(/C=N\Nc2ccccn2)c1O,10,0,11,-11,66,-17
CN(C)c1nc(N(C)C)nc(N2CC(=O)N(c3ccccc3)C2=N)n1,-14,-1,11,-18,16,-9
SMILES,CHO parental Ca,M1 ag parental,M1 PAM parental,OX1R antag-1,OX1R antag-2,CHO-K1 Ca antag
Cn1c(=O)c(C(=O)COc2ccc(C#N)cc2)c(N)n(Cc2ccccc2)c1=O,13,34*,2,9,10,-6
CS(=O)(=O)c1ccc2nc(NC(=O)Nc3cccc(Cl)c3)sc2c1,33*,16*,-9,36,39*,12
COc1ccccc1NC(=O)C1CCCCN1S(=O)(=O)c1ccc(F)cc1 (stereo not drawn),-15,0,2,4,57*,8
C#CCn1c(S(=O)(=O)Cc2ccc(OC)cc2)nc(-c2ccccc2)c1-c1ccccc1,-23,0,12,-8,58*,-11
CCCCNc1c(-c2ccc(OC)c(Sc3ccc(OC)cc3)c2)nc2cnccn12,-27,2,-11,0,14,4
CSc1ccc(CCNC(=O)CSc2ccsc2[N+](=O)[O-])cc1,-13,0,-6,-26,49,7
O=[N+]([O-])c1cc(Br)c2c(c1)CCN2,x,0,8,x,x,-5
O=C(CNC(=O)c1ccccc1)N/N=C/c1ccc([N+](=O)[O-])s1,-10,0,2,-11,47*,2
CN(c1ccc(C(=O)N2CCCCC2)cc1)S(=O)(=O)c1ccccc1,38*,7,4,42*,59,7
COc1ccc(C(C)(O)c2nc(-c3ccccc3C)cs2)cc1 (stereo not drawn),x,1,16,x,x,-6
Nc1nc(Nc2cccc(F)c2)nc2ccccc12,-9,1,7,3,57*,4
C=CCNC(=O)NC(=O)c1csc([N+](=O)[O-])c1,4,1,7,-18,46*,-3
Cc1ccc(CN=c2c([N+](=O)[O-])nn(-c3ccc(Cl)cc3)n2O)cc1,-6,0,13,-4,23,-12
c1cc(-c2n[nH]c(-c3ccncc3)n2)ccn1,-2,20*,3,-7,12,-1
C=CCOn1c(=O)c(-c2cccs2)[n+]([O-])c2ccccc21,-24,0,-10,-18,6,28*
O=C(Cc1csc(NC(=O)Nc2ccc(Cl)cc2)n1)NC1CCCC1,35*,8,-9,14,16,12
N=C1/C(=C/c2cccn2-c2ccc([N+](=O)[O-])cc2)C(=O)N=C2SC=CN12,-21,2,4,-17,29,10
Nc1ccc(-c2nnnn2-c2ccc(N)cc2)cc1,28*,0,-22,-13,1,3
CC1CCCC(NC(=S)Nc2ccc(SC(F)F)cc2)C1C (stereo not drawn),48*,12,9,60*,35,20
Cc1cccc2[nH]c3c(N4CC=C(c5ccc(F)cc5)CC4)ncnc3c12,36*,3,-10,19,77*,8
CCOc1ccc(CCNC(=O)COC(=O)c2ccc(OC(C)C)cc2)cc1OCC,-21,0,-7,-27,42,-16
CCN(Cc1ccccc1)c1ccc(/C=N/N2CCOCC2)cc1,-5,-1,-16,-4,6,27*
CCOC(=O)C1=C(C)c2ccccc2OC1(CC)C(=O)OCC (stereo not drawn),-20,0,13,-15,10,-14
